These results are taken from PubChem BioAssay AID871 (The Scripps Research Institute Molecular Screening Center, 2007).

Screen size: about 190,000 compounds; about 1,800 (0.95%) were called active. Only a selection was taken, and actives are over-represented in it overall. Values without a mark were called inactive.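 Rule for the calls: active = activation above the screen-wide mean of compound activation plus 3 SD (cut at about 130% in these data); inactive = the rest.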

This test in a line: enhancers of STAT3 transcriptional signaling – U3A cells, luciferase, luminescence, MLSCN library, primary screen (AID 871).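 Note: 0% = background luminescence of wells with medium and substrate only.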 The conditions noted are these: IL-6 STAT3-luciferase reporter, at 5.6 µM, stronger effect = higher value, 100% = signal with IL-6 EC80 alone. An outline of the steps:
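Assay system – human STAT1-deficient U3A cells with stable STAT3-luciferase reporter · Also added – IL-6 (33 ng/mL) · Schedule – compound 1 h, then IL-6 6 h at 37 °C · Technique – reporter luminescence signal · Evaluation – % activation versus median of IL-6-stimulated wells · Benchmarks – IL-6-only wells as 100% reference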
A general note: Reporter assays use an easily measured gene product as a stand-in for the process of interest.
Regarding `Cc1cccc(CSc2nc3c(c(=O)n2C)SCC3)c1`, the activation (% of control) is 78.4%.
`COc1ccccc1NC(=O)CCCc1c[nH]c2ccccc12`: the activation (% of control) was 88.8%.
Consider `O=C(CN1CCN(c2ccc(Cl)cc2)CC1)NCc1cccs1`, for which the activation (% of control) was 99%.
Turning to `CC(C(=O)N=Nc1c(O)n(C)c2ccc(Br)cc12)n1cnc2ccccc2c1=O` (centres undefined), the activation (% of control) was 121%.
The result for `O=C(CNCc1ccco1)Nc1cc(S(=O)(=O)N2CCOCC2)ccc1N1CCCC1` reads 114%; that for `CC(=O)n1c(C=Nc2ccccc2)c(O)c2ccccc21`, 134% (active).
In the case of `COc1cc(NS(=O)(=O)c2ccc(N=Cc3c(C)[nH]n(-c4ccccc4)c3=O)cc2)nc(OC)n1`, the activation (% of control) is 111%.
For the compound `Cc1cc(NC(=O)CN2CCCC(C)C2)n(-c2nc3ccccc3s2)n1` (centres undefined), the activation (% of control) is 113%.
Take `O=C(N/N=C/c1ccccn1)c1ccc(S(=O)(=O)N2CCCCCC2)cc1`: the activation (% of control) is 104%.
Consider `N#Cc1c(C(F)(F)F)cc(-c2ccccc2)nc1SCC(=O)N1CCOCC1`, for which the activation (% of control) was 107%.
For the compound `Cn1nc(C(F)(F)F)c2cc(C(=O)N3CCOCC3)sc21`, the activation (% of control) is 105%.
As for `Cc1ccc(-n2cnc3ncnc(-c4ccccc4)c32)cc1`, the activation (% of control) was 94.7%.
Consider `CCNCc1cc2cc(C)ccc2[nH]c1=O`, for which the activation (% of control) was 139% (active).
Then `CSc1ccc(CN(C)CC(=O)NCc2ccc(F)cc2)cc1`, with 106%; and `O=C(CSc1ccccc1F)NC1CCS(=O)(=O)C1` (centres undefined), with 95.7%; and `O=C(C1CCN(S(=O)(=O)Cc2ccccc2)CC1)N1CCCc2ccccc21`, with 136% (active).
Turning to `OC(COc1cccc(OCC(O)CN2CCCC2)c1)CN1CCCC1` (centres undefined), the activation (% of control) is 101%.
Regarding `COCCCNc1nc2c(-c3cccc(C(F)(F)F)c3)nnn2c2ccccc12`, the activation (% of control) was 147% (active).
With `COc1cccc(-n2cc(C(=O)O)c3ccccc3c2=O)c1`, the activation (% of control) was 98.5%.
With `Cc1ccc(C(C)(C)C)c(OCCCCN2CCCC2)c1`, the activation (% of control) was 95.5%.
The result for `Cc1nn(CC2CC2)c(=O)n1N(C)c1ncc(C(F)(F)F)cc1Cl` reads 99.4%.
For the compound `OC(COc1ccc2ccccc2c1)Cn1cncn1` (centres undefined), the activation (% of control) is 97.5%.
Take `CCCC(=O)Nc1c(O)c2ccccc2[nH]c1=O`: the activation (% of control) was 101%.
`CCOP(=O)(OCC)C(Nc1ccc([N+](=O)[O-])cc1)c1ccc(Cl)cc1` (centres undefined): the activation (% of control) is 109%.
As for `CC(C(=O)O)n1cnc2sc3c(c2c1=O)CCCC3` (centres undefined), the activation (% of control) is 102%.
As for `Cc1noc(/C=C/c2ccco2)c1S(=O)(=O)N1CCC(C(=O)N2CCc3ccccc32)CC1`, the activation (% of control) was 104%.
Turning to `Cn1c(=NC(=O)c2cnccn2)sc2ccccc21`, the activation (% of control) is 83.8%.
On to `C/C(=N\c1nc2ccccc2n1C)c1cc(Cl)ccc1O`, for which the activation (% of control) was 137% (active).
Regarding `COc1ccccc1CC(=O)Nc1ccc([N+](=O)[O-])cc1OC`, the activation (% of control) was 99.8%.
For the compound `O=C(C1=C(O)C(=O)N(c2ncccn2)C1c1cccs1)c1ccco1` (centres undefined), the activation (% of control) was 134% (active).
`Cc1cccc(OP(=O)(Nc2c(C)n(C)n(-c3ccccc3)c2=O)Oc2cccc(C)c2)c1`: the activation (% of control) was 98.3%.
As for `CCCCCCCCc1c(O)nc(-n2[nH]c(C)c(CCO)c2=O)[nH]c1=O`, the activation (% of control) was 102%.
As to `Cc1nc(C)c(C(=O)Nc2ccc(C)c(F)c2)o1`, the activation (% of control) is 92.3%.
The result for `O=C(Cc1c[nH]c2ccccc12)OCCOC(=O)Cc1c[nH]c2ccccc12` reads 136% (active).
In the case of `COc1ccc(OC)c2c1sc(=NC(=O)CN1C(=O)CCC1=O)n2C`, the activation (% of control) was 101%.
Consider `COc1ccc(OC)c(S(=O)(=O)Nc2ccccc2F)c1`, for which the activation (% of control) was 96.8%.
With `Oc1ccc(Br)cc1C=Nc1ccc2[nH]ncc2c1`, the activation (% of control) is 102%.
In the case of `Cc1cccc(C(=O)N2CCc3c([nH]c4ccccc34)C2CC(C)C)n1` (centres undefined), the activation (% of control) was 145% (active).
For the compound `COc1ccc(-c2c3c(=O)n(C)c(=O)n(C)c3cn2-c2cccc(OC)c2)cc1`, the activation (% of control) is 154% (active).
For `COc1ccc(C)cc1NC(=O)c1[nH]c(C)c(C(C)=O)c1C`, the activation (% of control) was 147% (active).
The result for `CCn1c(NC(=O)c2nn(C)cc2Br)nc2ccccc21` reads 96.8%; that for `CN(C)S(=O)(=O)c1cccc(NC(=S)NCc2ccc3c(c2)OCO3)c1`, 95.2%.
Consider `Cc1nccn1CCCNC(=O)CC1C(=O)NCCN1Cc1ccc(Cl)c(F)c1` (centres undefined), for which the activation (% of control) was 100%.
In the case of `Cc1ccc(N=Nc2c(C)[nH]n(-c3ccccc3)c2=O)cc1`, the activation (% of control) is 147% (active).
With `O=C(Nc1cc(C(F)(F)F)ccc1Cl)c1cc(C2CC2)on1`, the activation (% of control) is 150% (active).
For the compound `COCCN(C(=O)c1ccccc1F)c1c(N)n(Cc2ccccc2)c(=O)[nH]c1=O`, the activation (% of control) is 89.7%.
As to `CN1C(=O)/C(=C\c2cc(Br)cs2)c2ccccc21`, the activation (% of control) is 178% (active).
For `O=C(CN1C(=O)CC(c2ccccc2)S(=O)(=O)c2ccccc21)NC1CCCC1` (centres undefined), the activation (% of control) was 101%.
On to `O=C(CNC1CCCCC1)NCC1(c2ccccc2)CCCC1`, for which the activation (% of control) was 112%.
The result for `COc1ccc(C2C(C(C)=O)=C(O)C(=O)N2CCc2c[nH]c3ccccc23)cc1` (centres undefined) reads 108%; that for `O=C(CCc1ccc(S(=O)(=O)N2CCOCC2)cc1)Nc1ccc2ccccc2c1`, 104%.
On to `Cc1cccc(N2CCN(c3ccc(NC(=O)/C=C\C(=O)O)cc3)CC2)c1`, for which the activation (% of control) was 100%.
For `Cc1ccnc(NC(=O)Cn2ccc([N+](=O)[O-])n2)c1`, the activation (% of control) was 96.1%.
Take `Cc1c(C(=O)Nc2cccc(Cl)c2)cn2c(nc3ccccc32)c1C#N`: the activation (% of control) is 94.7%.
The result for `CCC1C(=O)c2ccccc2N(C)C1=O` (centres undefined) reads 110%; that for `COc1ccc([N+](=O)[O-])cc1C1NN=C(c2cccc3ccccc23)S1` (centres undefined), 139% (active); that for `CC(=O)C1=C(C)NC2=C(C(=O)CC(C)(C)C2)C1C` (centres undefined), 97%.
For the compound `O=C(/C=C/c1ccc(F)cc1)NCCNC(=O)/C=C/c1ccc(F)cc1`, the activation (% of control) is 95%.
For `CC(C)(C)C(=O)CN1C2=NCCN2c2ccccc21`, the activation (% of control) is 96.1%.
For the compound `CC(=O)c1c(C)[nH]c(C(=O)Nc2cc(S(=O)(=O)N(C)C)ccc2C)c1C`, the activation (% of control) is 90.9%.
Consider `NC(=O)CSc1c[nH]c2ccccc12`, for which the activation (% of control) is 143% (active).
Then `Cc1sc2nc(CC(N)=O)[nH]c(=O)c2c1-c1ccccc1`, with 96.5%.
Then `O=C(C1=C(O)C(=O)N(Cc2ccccc2)C1c1ccco1)c1ccco1` (centres undefined), with 101%; and `CCOC(=O)N1CCN(C(=O)c2cc3c(-c4ccc(Cl)cc4)nn(C)c3s2)CC1`, with 107%.
